Data from ChEMBL document CHEMBL2177069, “Novel peptidomimetic compounds containing redox active chalcogens and quinones as potential anticancer agents” (Eur J Med Chem, 2012).
Calls of active or inactive are those of the source. The rule behind the calls is not given here.

Legend:
Saccharomyces cerevisiae [1] = assay: Growth inhibition of wild type Saccharomyces cerevisiae BY4741 at 20 ug/disc after 24 to 48 hrs by agar diffusion assay; format: functional; conditions: read-out: DIZ
Outline: (§1)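 S. cerevisiae deletion mutants or wild type grown on YPD, seeded into liquid agar medium at an optical density of 0.1. 6 mm paper discs soaked with methanolic compound solution were placed on the plates and incubated at 30 °C. Growth was checked after 1 and 2 days, and the inhibition zone diameter was recorded in mm.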

Saccharomyces cerevisiae [2] = assay: Growth inhibition of PST2-deficient Saccharomyces cerevisiae YDR032C mutant at 20 ug/disc 24 to 48 hrs by agar diffusion assay; format: functional; conditions: read-out: DIZ; outline: as §1
HUVEC [3] = assay: Cytotoxicity against human HUVEC cells after 24 hrs by MTT assay; format: cell-based
Outline: (§2)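 MTT assay. Cells were seeded at 50,000 cells/mL in medium with 10% fetal calf serum and grown for two days at 37 °C, 10% CO2. Serial dilutions of compound were then added for 24 h. MTT was added (final 0.5 mg/mL) for 2 h, and the formazan was pelleted, washed, dissolved in isopropanol with 0.4% HCl and read at 590 nm. IC50 is the concentration giving 50% of untreated-control absorbance, taken from dose-response curves; mean of two parallel experiments.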

HUVEC [4] = assay: Induction of oxidative stress in human HUVEC cells assessed as increase in superoxide free radical production after 1 hr by DHE-based by fluorescence spectrophotometric analysis; format: cell-based
Outline: (§3)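 Cells were seeded at 10^5 per well and given graded compound concentrations for 1 h. They were then loaded with DHE or DCF probe for 30 min in the dark. Fluorescence was read immediately: DHE ex 540/em 600 nm; DCF ex 485/em 528 nm. Results were expressed as arbitrary units per 10^5 cells.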

HUVEC [5] = assay: Induction of oxidative stress in human HUVEC cells assessed as increase in hydrogen peroxide free radical production after 1 hr by DCF-based fluorescence spectrophotometric analysis; format: cell-based; outline: as §3
A-431 [6] = assay: Induction of oxidative stress in human A431 cells assessed as increase in hydrogen peroxide free radical production after 1 hr by DCF-based fluorescence spectrophotometric analysis; format: functional, cell-based; outline: as §3
Saccharomyces cerevisiae [7] = assay: Growth inhibition of COX17-deficient Saccharomyces cerevisiae YLL009C mutant at 20 ug/disc after 24 to 48 hrs by agar diffusion assay; format: functional; conditions: read-out: DIZ; outline: as §1
[8] = Cytotoxicity against human PHF cells after 24 hrs by MTT assay; format: cell-based; outline: as §2
Saccharomyces cerevisiae [9] = assay: Growth inhibition of WSC4-deficient Saccharomyces cerevisiae YHL028W mutant at 20 ug/disc 24 to 48 hrs by agar diffusion assay; format: functional; conditions: read-out: DIZ; outline: as §1
MCF7 [10] = assay: Induction of Cell cycle arrest in human MCF7 cells assessed as G0/1 phase cells at IC50 concentration after 24 hrs by PI-staining based flow cytometric analysis (reference value: 68%); format: functional
Outline: (§4)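 MCF-7 cells (10^6) were treated for 24 h, with methanol as the vehicle control. Cells were fixed in cold 70% methanol at 4 °C for one day, washed with PBS, and permeabilized with 0.1% saponin in PBS. They were stained with propidium iodide plus RNase for 30 min. DNA content was read by flow cytometry, giving percentages of cells per cell-cycle phase.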

Saccharomyces cerevisiae [11] = assay: Growth inhibition of UFD2-deficient Saccharomyces cerevisiae YDL190C mutant at 20 ug/disc after 24 to 48 hrs by agar diffusion assay; format: functional; conditions: read-out: DIZ; outline: as §1
MCF7 [12] = assay: Cytotoxicity against human MCF7 cells after 24 hrs by MTT assay; format: functional, cell-based; conditions: MCF7, 24 h; outline: as §2
MCF7 [13] = assay: Induction of oxidative stress in human MCF7 cells assessed as decrease in GSH level at 5 uM after 1 hr by DTNB assay relative to control; format: functional; design: scale not given: the % may be the effect or the level left
Outline: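 MCF-7 cells (10^6) were treated for 1 h at 37 °C, trypsinized, and washed twice with cold PBS. GSH was extracted with chilled 5% metaphosphoric acid at 4 °C for 2 h, then the lysate was centrifuged. Supernatant was mixed with 0.2 M sodium phosphate pH 8.0 and 0.04 mM DTNB for 10 min at room temperature. Absorbance was read at 412 nm against a reagent blank, and GSH was quantified from a standard curve.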

Saccharomyces cerevisiae [14] = assay: Growth inhibition of GSH2-deficient Saccharomyces cerevisiae YOL049W mutant at 20 ug/disc after 24 to 48 hrs by agar diffusion assay; format: functional; conditions: read-out: DIZ; outline: as §1
Saccharomyces cerevisiae [15] = assay: Growth inhibition of SOD2-deficient Saccharomyces cerevisiae YHR008C mutant at 20 ug/disc 24 to 48 hrs by agar diffusion assay; format: functional; conditions: read-out: DIZ; outline: as §1
MCF7 [16] = assay: Induction of Cell cycle arrest in human MCF7 cells assessed as S phase cells at IC50 concentration after 24 hrs by PI-staining based flow cytometric analysis (reference value: 19%); format: functional; outline: as §4
Saccharomyces cerevisiae [17] = assay: Growth inhibition of RCK1-deficient Saccharomyces cerevisiae YGL158W mutant at 20 ug/disc after 24 to 48 hrs by agar diffusion assay; format: functional; conditions: read-out: DIZ; outline: as §1
Saccharomyces cerevisiae [18] = assay: Growth inhibition of POS5-deficient Saccharomyces cerevisiae YPL188W mutant at 20 ug/disc after 24 to 48 hrs by agar diffusion assay; format: functional; conditions: read-out: DIZ; outline: as §1
A-431 [19] = assay: Cytotoxicity against human A431 cells after 24 hrs by MTT assay; format: functional, cell-based; conditions: A-431, 24 h; outline: as §2
Saccharomyces cerevisiae [20] = assay: Growth inhibition of GTT2-deficient Saccharomyces cerevisiae YLL060C mutant at 20 ug/disc after 24 to 48 hrs by agar diffusion assay; format: functional; conditions: read-out: DIZ; outline: as §1
MCF7 [21] = assay: Induction of Cell cycle arrest in human MCF7 cells assessed as G2/M phase cells at IC50 concentration after 24 hrs by PI-staining based flow cytometric analysis (reference value: 13%); format: functional; outline: as §4
A498 = assay: Cytotoxicity against human A498 cells after 24 hrs by MTT assay; format: functional, cell-based; conditions: A498, 24 h; outline: as §2
Saccharomyces cerevisiae [22] = assay: Growth inhibition of SOD1-deficient Saccharomyces cerevisiae YJR104C mutant at 20 ug/disc after 24 to 48 hrs by agar diffusion assay; format: functional; conditions: read-out: DIZ; outline: as §1

Compound | zone of inhibition at 20 µg/disc (Saccharomyces cerevisiae [1]) [mm] | zone of inhibition at 20 µg/disc (Saccharomyces cerevisiae [2]) [mm] | IC50 (HUVEC [3]) [µM] | zone of inhibition at 20 µg/disc (Saccharomyces cerevisiae [7]) [mm] | IC50 [8] [µM] | zone of inhibition at 20 µg/disc (Saccharomyces cerevisiae [9]) [mm] | zone of inhibition at 20 µg/disc (Saccharomyces cerevisiae [11]) [mm] | IC50 (MCF7 [12]) [µM] | zone of inhibition at 20 µg/disc (Saccharomyces cerevisiae [14]) [mm] | zone of inhibition at 20 µg/disc (Saccharomyces cerevisiae [15]) [mm] | zone of inhibition at 20 µg/disc (Saccharomyces cerevisiae [17]) [mm] | zone of inhibition at 20 µg/disc (Saccharomyces cerevisiae [18]) [mm] | IC50 (A-431 [19]) [µM] | zone of inhibition at 20 µg/disc (Saccharomyces cerevisiae [20]) [mm] | IC50 (A498) [µM] | zone of inhibition at 20 µg/disc (Saccharomyces cerevisiae [22]) [mm] | also measured
CC1=C([Se]CC(OC(=O)[C@@H](CSSC(C)(C)C)NC(=O)OC(C)(C)C)C(=O)NC(C)(C)C)C(=O)c2ccccc2C1=O (stereo not given in full) | 0 | 11 | 2 | 14 | 4 | 20 | 0 | 3 | 14 | 18 | 14 | 11 | 2 | 20 | 5 | 21 | Activity (HUVEC [4]): Non-toxic; Activity (HUVEC [5]): Non-toxic; Activity (A-431 [6]): Active; Activity (MCF7 [10]): 95%; Activity (MCF7 [13]): 46%; Activity (MCF7 [16]): 3.9%; Activity (MCF7 [21]): 1.6%
CC1=C([Se]CC(OC(=O)CNC(=O)OC(C)(C)C)C(=O)NCCCCCC(=O)OCc2ccccc2)C(=O)c2ccccc2C1=O (stereo not given) | 0 | 11 | 36 | 0 | 6 | 14 | 0 | 4 | 0 | 25 | 0 | 0 | 5 | 18 | 7 | 20 | Activity (MCF7 [13]): 76%
CC1=C(SCCC(=O)OC(CC[Se]c2ccccc2)C(=O)NCCCCCC(=O)OCc2ccccc2)C(=O)c2ccccc2C1=O (stereo not given) | 0 | 11 | 17 | 0 | 21 | 11 | 0 | 19 | 0 | 12 | 0 | 0 | > 100 | 17 | > 100 | 13 | Activity (HUVEC [4]): Non-toxic; Activity (HUVEC [5]): Non-toxic; Activity (A-431 [6]): Active
CC(C)(C)NC(=O)COC(=O)c1ccc(-c2c3nc(c(-c4ccccc4)c4ccc([nH]4)c(-c4ccccc4)c4nc(c(-c5ccccc5)c5ccc2[nH]5)C=C4)C=C3)cc1 | – | – | > 100 | – | > 100 | – | – | > 100 | – | – | – | – | > 100 | – | > 100 | – | –
CC1=C(SCCC(=O)OC(C[Se]C2=C(C)C(=O)c3ccccc3C2=O)C(=O)NC(C)(C)C)C(=O)c2ccccc2C1=O (stereo not given) | – | – | 1 | – | – | – | – | 3 | – | – | – | – | 1 | – | 3 | – | –
CC1=C(SCCC(=O)OC(C[Se]c2ccccc2)C(=O)NC(C)(C)C)C(=O)c2ccccc2C1=O (stereo not given) | 0 | 12 | 34 | 0 | 26 | 11 | 0 | 14 | 9 | 12 | 9 | 9 | 7 | 12 | > 100 | 15 | –
CC(C)(C)NC(=O)C(C[Se]c1ccccc1)OC(=O)c1ccc(-c2c3nc(c(-c4ccccc4)c4ccc([nH]4)c(-c4ccccc4)c4nc(c(-c5ccccc5)c5ccc2[nH]5)C=C4)C=C3)cc1 (stereo not given) | – | – | > 100 | – | > 100 | – | – | > 100 | – | – | – | – | > 100 | – | > 100 | – | –
CC1=C([Se]CC(OC(=O)c2ccc(-c3c4nc(c(-c5ccccc5)c5ccc([nH]5)c(-c5ccccc5)c5nc(c(-c6ccccc6)c6ccc3[nH]6)C=C5)C=C4)cc2)C(=O)NC(C)(C)C)C(=O)c2ccccc2C1=O (stereo not given) | – | – | > 100 | – | > 100 | – | – | > 100 | – | – | – | – | > 100 | – | > 100 | – | –
CC1=C(SCCC(=O)OC(C[Se]c2ccccc2)C(=O)NCCCCCC(=O)OCc2ccccc2)C(=O)c2ccccc2C1=O (stereo not given) | 0 | 12 | 23 | 0 | 50 | 12 | 0 | 10 | 0 | 13 | 0 | 0 | > 100 | 0 | > 100 | 18 | –
